These results are taken from ChEMBL document CHEMBL4513216, “Probing the Open Global Health Chemical Diversity Library for Multistage-Active Starting Points for Next-Generation Antimalarials” (ACS Infect Dis, 2020).

The data set is described as follows: Toxicity liver stage against HepG2, at 10uM. The format is cell-based. On the set-up: test concentration 10 uM, cell line HepG2-A16-CD81EGFP. The conditions noted are these: human, HepG2-A16-CD81EGFP cells; read-out: INHIBITION
The gist of the method:
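Uninfected HepG2-A16-CD81EGFP cells, 3 × 10^3 per well, 1536-well, plated on prespotted compound at 10 μM final, parasite-free screening media added to match infected plates; puromycin 10 μM positive, DMSO 0.5% negative; run in parallel with 48 h PbLuc assay at 37 °C, 5% CO2; viability by CellTiter-Glo luminescence, normalized to controls.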

For `O=C1[C@H]2CN(C3CCOCC3)C[C@H]2CN1Cc1cccnc1`, the cytotoxicity at 10 µM is -127%.

Regarding `CC(=O)N1CCC(Cc2cnc(-c3c(C)nn(C)c3C)cn2)C1` (stereo unspecified), the cytotoxicity at 10 µM was -7.31%.

In the case of `CC(=O)N1CCN(C(=O)CCCc2nnc(-c3ccccc3)o2)CC1`, the cytotoxicity at 10 µM is -12.5%.

`COCC(=O)Nc1ccc(Oc2ccsc2C(=O)O)cc1`: the cytotoxicity at 10 µM turned out to be 8.12%.

Consider `COc1ncccc1CN1C[C@@H]2COC[C@]2(COc2cccnc2)C1`, for which the cytotoxicity at 10 µM is -0.182%.

Regarding `Cc1nc(CN2C[C@@H]3CN(C(=O)c4cnccn4)C[C@@H]3C2)cs1`, the cytotoxicity at 10 µM was -8.97%.

Regarding `CCOc1ccccc1C(C(=O)O)N(C)Cc1cc(C)[nH]n1` (stereo unspecified), the cytotoxicity at 10 µM was determined as 9.34%.

As for `Cc1noc(Cl)c1CCC(=O)N1CCN(c2ncccn2)CC1`, the cytotoxicity at 10 µM is -2.01%.

For the compound `N#Cc1cccc(C(=O)N2C[C@H](CO)C[C@H](CN3CCCC3)C2)c1`, the cytotoxicity at 10 µM was -1.04%.

`CC=C(C)C(=O)NS(=O)(=O)c1ccc(Cl)cn1`: the cytotoxicity at 10 µM came to 7.04%.

With `CCN1CCN(C(=O)Cc2ccc(S(=O)(=O)C(F)F)cc2)CC1`, the cytotoxicity at 10 µM is -6.43%.

Regarding `Cc1nc(C(F)(F)F)nc(N2CCC(O)(C(=O)O)CC2)c1C`, the cytotoxicity at 10 µM stood at 10.4%.

With `CC(C)c1nccc(CN2CCCC(O)(CN(C)C)CC2)n1` (stereo unspecified), the cytotoxicity at 10 µM was -2.01%.

`CN(Cc1ccc2c(c1)OCO2)C(=O)NCCc1cnn(C)c1`: the cytotoxicity at 10 µM is -2.69%.

Regarding `Cc1n[nH]c(CCC(=O)N2CCOC(Cc3ccccc3)C2)c1C` (stereo unspecified), the cytotoxicity at 10 µM is -44.1%.

As to `CC(C)Oc1ccc(CN2CCCC(N3CCCC3)C2)cc1CO` (stereo unspecified), the cytotoxicity at 10 µM came out at 0.271%.

For `c1csc(N2CCCN(Cc3nc(C4CC4)no3)CC2)n1`, the cytotoxicity at 10 µM is -9.68%.

With `Cc1nc(CN2CCCC(N(C)Cc3cnn(C)c3)C2)no1` (stereo unspecified), the cytotoxicity at 10 µM is -7.72%.

In the case of `O=C(COc1ccc(Cl)cc1)NCc1nncn1C1CC1`, the cytotoxicity at 10 µM came out at 7.67%.

On to `CCn1nc(C)c2ncnc(NCCCn3ccnc3)c21`, for which the cytotoxicity at 10 µM turned out to be 10.3%.

For the compound `CN(CC(=O)N1CCCC1)C(=O)c1cccn1CCc1ccccc1`, the cytotoxicity at 10 µM worked out at 6.99%.

In the case of `NCC1[C@H]2CN(Cc3ccccc3)C[C@@H]12` (stereo partly specified), the cytotoxicity at 10 µM amounted to 4.78%.

As to `CC(=O)N[C@@H]1CN(C(=O)c2csc(C(C)C)n2)C[C@H]1C(C)C`, the cytotoxicity at 10 µM is -6.71%.

`CNC(=O)CN(C)C(=O)c1cc(Cl)c(I)cc1OC`: the cytotoxicity at 10 µM is 13.8%.

As for `Cc1ccc(CNC(=O)NC2CCN(CC(F)F)CC2)cc1`, the cytotoxicity at 10 µM is -6.25%.

On to `O=C([C@@H]1CCCO1)N1CCC(Cn2cc(-c3ccsc3)nn2)CC1`, for which the cytotoxicity at 10 µM is 3.43%.

On to `COCc1noc(-c2ccc(N(C)Cc3c(C)n[nH]c3C)nc2)n1`, for which the cytotoxicity at 10 µM was found to be 0.897%.

For the compound `CN(CC(=O)NC1(C)CCS(=O)(=O)C1)Cc1ccc(Br)cc1` (stereo unspecified), the cytotoxicity at 10 µM is -1.4%.

For `CCOC1CCCN(C(=O)c2[nH]nc(C3CC3)c2Br)C1` (stereo unspecified), the cytotoxicity at 10 µM was -5.4%.

For the compound `CCOC1CCN(C(=O)NCCN(C)C(=O)OC(C)(C)C)CC1`, the cytotoxicity at 10 µM was 15.8%.

Turning to `Cc1nn(C)cc1S(=O)(=O)NCC(c1ccccc1)N1CCCCCC1` (stereo unspecified), the cytotoxicity at 10 µM is -13.6%.

For `COCCN1CCn2cc(CNC(=O)c3cnn(C)c3)nc2C1`, the cytotoxicity at 10 µM is -3.09%.

Take `O=C1NCCN2CCN(C(=O)NCCc3ccccc3)CC12` (stereo unspecified): the cytotoxicity at 10 µM stood at 17.6%.

As to `COCCN1CCN(Cc2cccc(C(N)=O)c2)CC1C` (stereo unspecified), the cytotoxicity at 10 µM was determined as 0.794%.

Turning to `Cc1nc(-c2ccco2)ccc1C(=O)N1CCCC1Cn1cccn1` (stereo unspecified), the cytotoxicity at 10 µM is 5.61%.

In the case of `CCOc1ccc(Cl)c(C(=O)N2CCCN(CC(N)=O)CC2)n1`, the cytotoxicity at 10 µM was -1.26%.

Turning to `Cc1ccsc1C(=O)NCc1ccnc(C2CCCOC2)n1` (stereo unspecified), the cytotoxicity at 10 µM is -23.6%.

As to `CNC1CCC2(CC1)CNC(=O)c1cc(C)ccc1O2` (stereo unspecified), the cytotoxicity at 10 µM was -9.28%.

Take `CCOCC1CN(Cc2ccoc2)Cc2cn(CC3CC3)nc21` (stereo unspecified): the cytotoxicity at 10 µM is 12.1%.

With `O=C(c1ccco1)N1CCCC2(CN(Cc3ccsc3)CCO2)C1` (stereo unspecified), the cytotoxicity at 10 µM was -2.37%.

As to `Cc1ccc(C(C)N(C)Cc2nc3c(cnn3C)c(=O)[nH]2)cc1` (stereo unspecified), the cytotoxicity at 10 µM is -3.91%.

Regarding `O=C(NS(=O)(=O)c1c(Cl)cccc1Cl)c1cccc2c1OCCO2`, the cytotoxicity at 10 µM came out at 0.582%.

In the case of `COCC(=O)Nc1ccc(Sc2nncn2C)c(Cl)c1`, the cytotoxicity at 10 µM is -5.48%.

For `CCOc1ccc(Cl)c(C(=O)N2CCN(CC(O)CC)CC2)n1` (stereo unspecified), the cytotoxicity at 10 µM was -4.85%.

Regarding `CN1CCN(c2ccc(NC(=O)c3cccs3)c(C(F)(F)F)c2)CC1`, the cytotoxicity at 10 µM was 3.94%.

For `Cn1ccc(C(=O)N2CCC(Cc3cnc4[nH]ccc4c3)CC2)n1`, the cytotoxicity at 10 µM stood at 8.77%.

With `COc1ccc(/C=C/CN2C[C@@H]3CC[C@H]2CN(S(=O)(=O)N(C)C)C3)cc1`, the cytotoxicity at 10 µM was -2.72%.

Turning to `COC1CCN(C(=O)COC(C)=O)CC(=O)N(C)c2ccccc21` (stereo unspecified), the cytotoxicity at 10 µM is 3.17%.

Turning to `O=C1CN(C(=O)CNC(CC(F)(F)F)c2ccc(F)cc2)CCN1` (stereo unspecified), the cytotoxicity at 10 µM was 10.4%.

As for `Cc1ncc(CN2C[C@H]3CC(OCc4ccccc4)C[C@H]3C2)cn1` (stereo partly specified), the cytotoxicity at 10 µM is -24.3%.

Regarding `CC(=O)c1cccc(OCCCC(=O)N(C)Cc2ccccn2)c1`, the cytotoxicity at 10 µM was -24.4%.

As for `O=c1cc(Cn2ccnc2)nc2n1CCCN(Cc1ccc(F)cc1)C2`, the cytotoxicity at 10 µM was 7.17%.

Turning to `COCCNc1ccc(CNC(=O)Nc2cn[nH]c2)cc1`, the cytotoxicity at 10 µM is -2.68%.

Turning to `CCOc1ccc(CN2CCCC(c3nn(C)c(=O)n3CC)C2)cn1` (stereo unspecified), the cytotoxicity at 10 µM was -2.85%.

For `O=C(NCC1(CO)CC1)c1ccccc1F`, the cytotoxicity at 10 µM was 9.99%.

As for `Cc1nc(C(C)(C)NC(=O)Nc2cccc(C#N)c2)no1`, the cytotoxicity at 10 µM is -7.79%.

`CC(C)c1nc(CN(C)C(=O)C2CC(=O)N(Cc3ccncc3)C2)cs1` (stereo unspecified): the cytotoxicity at 10 µM is -3.75%.

Regarding `Brc1ccc2[nH]c3c(c2c1)CCCC3c1nn[nH]n1` (stereo unspecified), the cytotoxicity at 10 µM is 4.49%.

`CS(=O)(=O)c1snnc1C1CCN(Cc2ccncc2)CC1`: the cytotoxicity at 10 µM was 2.31%.

For `CN1CCN(C(=O)c2cc[nH]c(=O)c2)Cc2ccccc21`, the cytotoxicity at 10 µM is -18.1%.

As to `CCC(O)Cn1nc(CCSC)nc1-c1ccc2[nH]ccc2c1` (stereo unspecified), the cytotoxicity at 10 µM is 4.96%.

With `Cc1cccc(CN2CCS(=O)(=O)[C@@H]3CCN(S(C)(=O)=O)CC[C@@H]32)n1`, the cytotoxicity at 10 µM is -3.34%.

On to `O=C(CCNS(=O)(=O)c1cccnc1)N1CCCCC1`, for which the cytotoxicity at 10 µM is -6.13%.

As for `Cc1nc(CN2CCO[C@H]3CN(C(=O)c4cscn4)C[C@H]32)cs1`, the cytotoxicity at 10 µM was -128%.

Take `COCCN1CCO[C@@H]2CN(C(=O)NCc3cccnc3)CC[C@@H]2C1`: the cytotoxicity at 10 µM turned out to be 6.65%.

In the case of `Cc1noc([C@H]2C[C@H]3CN(C(=O)Cc4ccsc4)CC[C@H]3O2)n1`, the cytotoxicity at 10 µM was -1.68%.

For `CNC(=O)[C@@H]1C[C@H]2CN(Cc3ccco3)C[C@H]2N1C`, the cytotoxicity at 10 µM worked out at 7.76%.

Take `c1cncc(C2COC3(CCN(Cc4nccs4)CC3)C2)c1` (stereo unspecified): the cytotoxicity at 10 µM was found to be 1.7%.

In the case of `CCS(=O)(=O)N1CC[C@@H]2[C@H](CC1)N(Cc1cccnc1)CCS2(=O)=O`, the cytotoxicity at 10 µM was -3.12%.

As for `CSCC(=O)N1CCc2c(cnc(C)c2-c2noc(-c3cscn3)n2)C1`, the cytotoxicity at 10 µM was determined as 0.86%.

Regarding `C=C(C)COc1cccc(CNCc2nc3ccccc3c(=O)[nH]2)c1`, the cytotoxicity at 10 µM is -40.9%.

Consider `CN(C)CCN(Cc1ccsc1)C(=O)C1=NNC(=O)CC1`, for which the cytotoxicity at 10 µM was 6.62%.

For `CNS(=O)(=O)c1ccc(CN2CCCN(c3ccccc3)CC2)cc1`, the cytotoxicity at 10 µM was found to be 10.9%.

With `Cc1nc(-c2ccncc2)ncc1C(C)NC(=O)CN1CCCC1=O` (stereo unspecified), the cytotoxicity at 10 µM came to 1.74%.

With `COCCC(=O)N[C@H]1CN(c2nc(C)c3c(n2)CCCC3)C[C@@H]1C1CC1`, the cytotoxicity at 10 µM is -12.8%.

Regarding `CCS(=O)(=O)N1CCC2(CN(C(=O)c3cscn3)C2)C1`, the cytotoxicity at 10 µM worked out at 10.8%.

As for `c1cnn(CC2CCCN2c2ncnc3c2CCC3)c1` (stereo unspecified), the cytotoxicity at 10 µM amounted to 41.2%.

Consider `CCCc1nnc(NC2CCN(Cc3ccc(F)c(F)c3)CC2)o1`, for which the cytotoxicity at 10 µM was -1.48%.

Take `c1cncc(O[C@H]2COCCN(C3CCC3)C2)c1`: the cytotoxicity at 10 µM was 0.514%.

Turning to `COC(=O)c1ccc(N(C)C2CCC2)nn1`, the cytotoxicity at 10 µM worked out at 19.8%.

Take `CN(CCOc1ccc(C#N)cc1)CC1CCS(=O)(=O)C1` (stereo unspecified): the cytotoxicity at 10 µM is -6.94%.

Regarding `COc1cccc(CC2CN(C3CCC3)CCO2)c1` (stereo unspecified), the cytotoxicity at 10 µM is 0.388%.

On to `COc1nc2ccn(CCNc3cc(C)ccn3)c(=O)c2cc1C#N`, for which the cytotoxicity at 10 µM turned out to be 11.7%.

In the case of `CC[C@@]1(O)CCN(C(=O)CCSCc2ccc(F)cc2)C[C@H]1O`, the cytotoxicity at 10 µM came to 0.264%.

As for `CN(Cc1cc2n(n1)CCNC2)Cc1n[nH]c2c1CCCCC2`, the cytotoxicity at 10 µM is -6.32%.

With `Cc1cccc(C(C(=O)NCCCc2ccncc2)N(C)C)c1` (stereo unspecified), the cytotoxicity at 10 µM is -8.38%.

As to `COCc1noc(Cc2c(C)nn(C)c2C)n1`, the cytotoxicity at 10 µM came out at 7%.

On to `Cc1cc(NC(=O)c2ccc(F)cc2Cl)n(C)n1`, for which the cytotoxicity at 10 µM is -77.5%.

Regarding `O=C(CNC(Cn1cccn1)c1ccccc1)Nc1cnccn1` (stereo unspecified), the cytotoxicity at 10 µM is 7.34%.

For the compound `CCN(Cc1ccccc1)c1ncnc2c(C)nn(CC)c12`, the cytotoxicity at 10 µM is -2.48%.

Regarding `NC(=O)c1cc(C2CCCN(CCc3ccc4c(c3)CCO4)C2)n[nH]1` (stereo unspecified), the cytotoxicity at 10 µM was -1.92%.

In the case of `N#Cc1ncn(CCC(=O)Nc2ccc(Cl)cc2F)n1`, the cytotoxicity at 10 µM is -8.94%.

Turning to `COc1cc(C)c(CNC(C)c2csc(C)n2)cc1OC` (stereo unspecified), the cytotoxicity at 10 µM came to 5.06%.

On to `Cc1occc1CNC(=O)C1(C)CCCN(C(=O)c2ccccc2)C1` (stereo unspecified), for which the cytotoxicity at 10 µM was -7.01%.

Consider `Cc1[nH]ncc1C(=O)N1CCCC1c1noc(C2CC2)n1` (stereo unspecified), for which the cytotoxicity at 10 µM was -18.1%.

`Cn1cccc1C(O)CNS(=O)(=O)c1ccccc1F` (stereo unspecified): the cytotoxicity at 10 µM is -14.6%.
